Source: ChEMBL document CHEMBL1629604, “Targeting type III secretion in Yersinia pestis” (Antimicrob Agents Chemother, 2009)
Activity calls are given as the source filed them. No cut-off for these calls is given here.

Columns and labels:
[1] = (§1) Inhibition of T3SS-mediated YopM secretion in Yersinia pestis JG401 after 2 hrs by Western blotting
[2] = system: Yersinia pestis; test: as §1
[3] = (§2) Inhibition of T3SS-mediated YopH secretion in Yersinia pestis JG401 after 2 hrs by Western blotting
[4] = system: Yersinia pestis; test: as §2
[5] = (§3) Inhibition of T3SS-mediated YopD secretion in Yersinia pestis JG401 after 2 hrs by Western blotting
[6] = system: Yersinia pestis; test: as §3
[7] = system: Yersinia pestis; test: Toxicity in Yersinia pestis JG153 assessed as growth inhibition at 60 uM measured 6 mins intervals for 24 hrs; format: organism-based
[8] = system: HeLa; test: Cytotoxicity against human HeLa cells assessed as cell rounding up to 60 uM after 3 hrs; format: cell-based
In short: (§4)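 HeLa monolayers seeded 1 day before at 1×10^5 cells/well in DMEM with 3% heat-inactivated FBS. Compound applied, cells incubated 37°C for 3 h. Monolayer disruption scored by microscopy as rounding and as percentage of cells detached from the plate.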

[9] = system: HeLa; test: Cytotoxicity against human HeLa cells assessed as cell detachment up to 60 uM after 3 hrs; format: cell-based; in short: as §4
[10] = system: HeLa; test: Cytotoxicity against human HeLa cells assessed as LDH release up to 60 uM after 3 hrs; format: cell-based
In short: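 HeLa cells seeded 1 day before in DMEM with 3% heat-inactivated FBS, then exposed to compound up to 60 μM at 37°C for 2–3 h. LDH in supernatant measured by kit. 0.1% Triton X-100 lysis gave the maximum and untreated cells the baseline; % cytotoxicity was calculated relative to both. Mean of three independent assays.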

[11] = system: Escherichia coli; test: Inhibition of T3SS-mediated Tir secretion in enteropathogenic Escherichia coli KC14 harboring pKC17 at after 2 hrs by Western blotting
[12] = system: HeLa; test: Inhibition pCD1 positive Yersinia pestis JG153 T3SS-mediated morphological changes in human HeLa cells after 3 hrs; format: cell-based
[13] = system: Yersinia pestis; test: Inhibition of translocation of YopE::Bla fusion from pMM85 expressing Yersinia pestis JG153 to human HeLa cells at 80 uM after 3 hrs by fluorescence microscopic analysis; format: functional, organism-based
[14] = system: Yersinia pestis; test: Inhibition of translocation of YopE::Bla fusion from pMM85 expressing Yersinia pestis JG153 to human HeLa cells at 40 uM after 3 hrs by fluorescence microscopic analysis; format: functional
[15] = system: Yersinia pestis; test: Inhibition of T3SS-mediated YopD secretion in Yersinia pestis JG401 at up to 60 uM after 2 hrs by Western blotting
[16] = system: Yersinia pestis; test: Inhibition of T3SS-mediated YopD secretion in Yersinia pestis JG401 at 15 uM after 2 hrs by Western blotting
[17] = system: Yersinia pestis; test: Inhibition of T3SS-mediated YopM secretion in Yersinia pestis JG401 t up to 60 uM after 2 hrs by Western blotting

Compound: Cc1cc(O)ccc1Sc1ccc(O)cc1C
- IC50 [1]: 10 µM
- inhibition [2]: Dose-dependent effect
- IC50 [3]: 10 µM
- inhibition [4]: Dose-dependent effect
- IC50 [5]: 10 µM
- inhibition [6]: Dose-dependent effect
- Activity [7]: Non-toxic
- Activity [8]: Toxic
- Activity [9]: Toxic
- Activity [10]: Toxic
- inhibition [11]: inactive

Compound: O=C(N/N=C/c1cc(Br)cc(Br)c1O)c1ccc([N+](=O)[O-])cc1
- Activity [7]: Toxic

Compound: O=C(Nc1cccc(C2=NCCN2)c1)Nc1cccc(C2=NCCN2)c1 [IMIDOCARB]
- Activity [7]: Non-toxic
- Activity [8]: Non-toxic
- Activity [9]: Non-toxic
- Activity [10]: Non-toxic

Compound: Cc1ccc(-c2nn(-c3ccccc3)cc2C2CC(c3cccs3)=NN2C(=O)CCCC(=O)O)cc1 (stereo unspecified)
- inhibition [2]: Dose-dependent effect
- inhibition [12]: Dose-dependent effect
- inhibition [4]: Dose-dependent effect
- inhibition [6]: Dose-dependent effect
- Activity [7]: Non-toxic
- Activity [8]: Non-toxic
- Activity [9]: Non-toxic
- Activity [10]: Non-toxic
- inhibition [13]: inactive
- INCC50 [11]: inactive

Compound: Cc1ccc(CSc2nc(C(=O)O)ccc2C#N)cc1
- inhibition [2]: Dose-dependent effect
- inhibition [12]: Dose-dependent effect
- inhibition [4]: Dose-dependent effect
- inhibition [6]: Dose-dependent effect
- Activity [7]: Non-toxic
- Activity [8]: Non-toxic
- Activity [9]: Non-toxic
- Activity [10]: Non-toxic
- inhibition [13]: inactive
- inhibition ([11]; concentration not given here): 96%

Compound: O=C(Nc1cccc(C2=NCCN2)c1)Nc1cccc(C2=NCCN2)c1 [IMIDOCARB DIPROPIONATE]
- inhibition at 40 µM [14]: 50%

Compound: O=C(Nc1cccc(C2=NCCN2)c1)Nc1cccc(C2=NCCN2)c1
- inhibition [2]: Dose-dependent effect
- inhibition [12]: Dose-dependent effect
- inhibition [4]: Dose-dependent effect
- inhibition [15]: inactive
- inhibition [16]: 50%
- inhibition [6]: Dose-dependent effect
- inhibition [17]: inactive
- inhibition [13]: Active
- inhibition ([11]; concentration not given here): 81%
